Results published in PMC2873786 (Organic & biomolecular chemistry, 2009).
Read-outs that look alike come from different tables or passages of the source.

Key:
[1] = cited from earlier work
[2] = calculated, gas-phase; ref 18c; cited from earlier work
[3] = biological target: T1, soybean lipoxygenase-1 (sLOX-1) (Glycine max, UniProt P08170); experiment: Inhibition of sLOX-1; format: biochemical; conditions: up to 0.25 mM
T1 sequence (P08170 1-839): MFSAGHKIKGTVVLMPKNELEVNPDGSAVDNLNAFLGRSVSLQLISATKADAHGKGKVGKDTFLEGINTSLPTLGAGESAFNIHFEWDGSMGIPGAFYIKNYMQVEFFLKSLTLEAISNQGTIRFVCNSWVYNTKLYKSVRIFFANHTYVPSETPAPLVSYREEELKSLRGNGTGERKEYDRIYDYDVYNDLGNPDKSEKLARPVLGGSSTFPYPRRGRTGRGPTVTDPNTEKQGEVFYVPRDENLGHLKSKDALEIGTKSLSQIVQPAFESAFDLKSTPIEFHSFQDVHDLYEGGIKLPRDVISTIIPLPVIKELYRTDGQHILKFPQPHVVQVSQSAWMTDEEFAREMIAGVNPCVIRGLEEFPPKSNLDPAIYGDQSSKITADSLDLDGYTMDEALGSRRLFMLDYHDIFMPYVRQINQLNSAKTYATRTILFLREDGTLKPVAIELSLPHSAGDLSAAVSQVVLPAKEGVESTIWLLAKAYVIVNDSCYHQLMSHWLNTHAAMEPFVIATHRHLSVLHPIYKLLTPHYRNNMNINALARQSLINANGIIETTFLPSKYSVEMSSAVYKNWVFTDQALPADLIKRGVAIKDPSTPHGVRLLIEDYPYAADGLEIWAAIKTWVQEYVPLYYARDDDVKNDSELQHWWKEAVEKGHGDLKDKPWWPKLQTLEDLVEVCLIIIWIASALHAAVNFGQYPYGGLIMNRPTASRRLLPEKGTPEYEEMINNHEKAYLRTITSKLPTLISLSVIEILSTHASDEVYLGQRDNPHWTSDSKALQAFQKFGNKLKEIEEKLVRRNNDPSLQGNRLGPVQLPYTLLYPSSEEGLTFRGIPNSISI
Procedure, shortened: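 Soybean LOX-1 was purified from a commercial preparation. Linoleic acid (20 μM) was in 100 mM borate pH 9.2. Compound was added from ethanol at […] final (<5% ethanol), then enzyme at 3 nM final. Initial rates (<10% conversion) were followed at 234 nm as 13-HPODE formation. Rates were expressed relative to no-compound controls, 4–6 values per point, and IC50 was derived.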

[4] = biological target: T2, oCOX-1 (Ovis aries, UniProt P05979); experiment: pH-dependent inhibition of COX-1; format: biochemical, ovine; conditions: pH 6.6 to 8.5; 0.5 mM 1; 1.0 mM 2 and 3
T2 sequence (P05979 25-600): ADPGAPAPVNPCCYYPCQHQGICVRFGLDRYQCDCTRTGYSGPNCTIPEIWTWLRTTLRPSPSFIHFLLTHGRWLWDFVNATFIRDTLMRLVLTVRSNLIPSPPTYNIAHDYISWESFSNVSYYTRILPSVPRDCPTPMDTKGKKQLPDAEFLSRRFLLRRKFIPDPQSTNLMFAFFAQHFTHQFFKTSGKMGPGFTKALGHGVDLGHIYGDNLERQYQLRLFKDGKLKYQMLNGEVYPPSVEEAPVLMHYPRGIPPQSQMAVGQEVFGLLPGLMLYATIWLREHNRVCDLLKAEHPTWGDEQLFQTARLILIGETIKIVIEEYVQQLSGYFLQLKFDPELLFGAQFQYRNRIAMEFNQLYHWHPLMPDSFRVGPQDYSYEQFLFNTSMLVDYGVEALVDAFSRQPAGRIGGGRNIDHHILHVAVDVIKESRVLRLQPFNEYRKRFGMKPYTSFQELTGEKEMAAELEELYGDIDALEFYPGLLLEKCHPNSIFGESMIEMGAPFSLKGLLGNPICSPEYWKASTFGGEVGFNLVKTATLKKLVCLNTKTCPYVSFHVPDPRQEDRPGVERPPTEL
Procedure, shortened: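 COX-1 radiolabelled arachidonic acid (0.5 μM) assay: hematin-reconstituted enzyme at 5.4 nM, 8 s reaction at 37 °C, radio-TLC. Buffers were Tris·HCl at pH 8.5, 8.0 and 7.4, and sodium phosphate at pH 8.0, 7.4 and 6.6, all with 500 μM phenol. Compound was present at 0.5 or 1.0 mM final. Activity was expressed as % of the uninhibited control in the same buffer and pH. Significance was tested by Student t-test.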

[5] = tested on: HepG2 cells; experiment: Cytotoxicity assay with HepG2 cell line; format: cell-based, human; conditions: for decrease of total intracellular ATP concentration compared to control: 2 mM (highest exposure level); for intracellular ATP levels, fold control levels: HepG2, 24 h exposure
Procedure, shortened: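 HepG2 cells (ATCC) were grown in DMEM with 10% FBS, non-essential amino acids, penicillin–streptomycin, pyruvate and glutamine, under 5% CO₂ at 37 °C. Cells were seeded at 10⁵ cells/mL with ethanol or water vehicle below 0.5%. Serial compound dilutions, up to 2 mM, were applied for 24 h with 2–3 replicates per dose. Cells were lysed for 5 min and ATP read by luciferin–luciferase luminescence after 10 min at room temperature. Values were taken relative to untreated control.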

[6] = biological target: T3, ovine COX-1 (Ovis aries, UniProt P05979); experiment: Inhibition of oCOX-1; format: biochemical; conditions: for oCOX-1 inhibition, fold less effective than 1: relative to 1; for oCOX-1 inhibition (prostaglandin biosynthesis), fold more effective than ApAP: relative to ApAP
T3 sequence (P05979 25-600): T2 sequence (P05979 25-600)
Procedure, shortened: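 Ovine COX-1 was purified from ram seminal vesicles and held 30 min on ice with 2 equiv hematin in Tris·HCl pH 8.0 plus 500 μM phenol. It was then warmed 2 min at 37 °C with compound. The reaction used [¹⁴C]arachidonic acid (0.5 μM final, prewarmed 30 s) and was started with enzyme at 5.4 nM. It was quenched after 8 s with acidic ether–methanol containing BHA. Products were resolved by radio-TLC. Activity was expressed as % of control, 4–6 values per point.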

[7] = Inhibited autoxidation of styrene; conditions: for kinh: 303 K in chlorobenzene, initiated by AMVN, styrene autoxidation; for inhibition rate constant, fold lower than for 1: relative to 1
[8] = Anodic peak potentials by differential pulse voltammetry; format: physicochemical; conditions: 298 K versus Ag/AgCl, at the pKa
Procedure, shortened: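 Glassy carbon working electrode (alumina-polished between trials), Ag/AgCl reference, platinum wire counter. Buffer was 10 mM potassium phosphate with KCl electrolyte, pH set with KOH or HCl. Compound was added from a 25 mM ethanol stock, pH was measured, and the solution was argon-purged 1 min. DPV used 0.05 s pulse width, 0.2 s pulse period and 10 mV/s at 298 K. […].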

[9] = biological target: T4, oCOX-1 peroxidase (Ovis aries, UniProt P05979); experiment: Effect on reduction of PPHP to PPA; format: biochemical, ovine; conditions: for increase in peroxidase activity of oCOX-1: at a concentration of 1 mM, PPHP to PPA; for peroxidase activation at low concentration: at 100 μM, compared with 1-3
T4 sequence (P05979 25-600): T2 sequence (P05979 25-600)
Procedure, shortened: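 Ovine COX-1 was held 30 min on ice with 2 equiv hematin in Tris·HCl pH 8.0 without phenol. It was warmed 5 min at 37 °C with or without compound. PPHP (10 μM final) was prewarmed 2 min. The reaction was started with enzyme at 5.4 nM and quenched after 8 s with ice-cold ether–methanol–citric acid. The organic phase was dried under nitrogen, redissolved in 65% methanol–water, and analysed by HPLC for PPA formation.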

[10] = Spectrophotometric determination of pKa values; format: physicochemical; conditions: 298 K, 10 mM potassium phosphate, 200 mM KCl, spectrophotometry
Procedure, shortened: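 UV spectra were recorded in buffer at varied pH, blank first. Compound was added from a 25 mM ethanol stock and the pH was remeasured. Aryloxide fraction came from absorbance at λmax, normalised between low- and high-pH limits. pKa was obtained by fitting the fraction versus pH to a sigmoidal function.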

[11] = B3LYP calculated gas-phase O–H BDEs, ionization potentials and acidities; conditions: predicted; 5a vs 2, 6a vs 3
[12] = reference antioxidants; ref 27b; cited from earlier work

| pH-dependence of oCOX-1 inhibition [4] | Epa @ pKa [8] [V] | increase in peroxidase activity of oCOX-1 [9] | pKa [10] | Compound | stability under ambient conditions [1] | IP [2] [kcal/mol] | O–H BDE [2] [kcal/mol] | kinh [7] | other results |
| --- | --- | --- | --- | --- | --- | --- | --- | --- | --- |
| – | – | – | – | CN(C)c1ccc(O)cc1 [4a, reference compound] | too unstable | 157.7 | 76.0 | – | – |
| did not change significantly | 0.32 | 11 fold | – | CC(=O)Nc1ccc(O)cc1 [compound 1, Acetaminophen, reference compound] | – | – | – | 500000 M⁻¹ s⁻¹ | inhibition of sLOX-1 [3]: does not inhibit; decrease of total intracellular ATP concentration compared to control ([5]; HepG2, 24 h): 24.8 ± 1.0%; IC50 [6]: 250 µM; kinh ([7]; listed as ApAP): 500000 M⁻¹ s⁻¹; inhibition rate constant, fold larger than that of BHT ([7]; relative to BHT): ~4 fold |
| markedly improved at higher pH | 0.48 | only slightly | 8.28 | CC(=O)Nc1ccc(O)cn1 [compound 2] | – | – | – | 40000 M⁻¹ s⁻¹ | oCOX-1 inhibition, fold less effective than 1 [6]: ca. 1.6 fold; inhibition rate constant, fold lower than for 1 [7]: 12.5 fold |
| – | 0.31 | – | 8.18 | CN(C)c1ncc(O)cn1 [6a] | quite stable | 174.6 | 78.3 | 1.1 × 10^6 ^d M^−1 s^−1 | decrease of total intracellular ATP concentration compared to control ([5]; HepG2, 24 h): 31.3 ± 1.0%; intracellular ATP concentration relative to control ([5]; HepG2, 24 h, beyond 1 mM): at or above the control; intracellular ATP levels, fold control levels ([5]; 100 μM): ca. 1.8 fold; oCOX-1 inhibition (prostaglandin biosynthesis), fold more effective than ApAP [6]: ca. 12 fold; O–H BDE lower than in 2 and 3 [11]: 5 to 6 kcal/mol; peroxidase activation at low concentration [9]: greater peroxidase activation |
| markedly improved at higher pH | 1.02 | only slightly | 5.89 | CC(=O)Nc1ncc(O)cn1 [compound 3] | – | – | – | 10000 M⁻¹ s⁻¹ | oCOX-1 inhibition, fold less effective than 1 [6]: ~3 fold; inhibition rate constant, fold lower than for 1 [7]: 50 fold |
| – | – | – | – | Cc1cc(C(C)(C)C)c(O)c(C(C)(C)C)c1 [BHT, butylated hydroxytoluene] | – | – | – | – | kinh [12]: 140000 M⁻¹ s⁻¹ |
| – | 0.12 | – | 9.27 | CN(C)c1ccc(O)cn1 [5a] | quite stable | 164.6 | 77.0 | 4.8 × 10^6 ^d M^−1 s^−1 | effect on ATP production ([5]; HepG2, 24 h, by 500 μM exposure): eliminating ATP production; intracellular ATP levels, fold control levels ([5]; 10 μM): ca. 1.75 fold; cytotoxicity in preliminary HepG2 viability assays ([5]; HepG2 cell culture): relatively toxic; oCOX-1 inhibition (prostaglandin biosynthesis), fold more effective than ApAP [6]: ca. 12 fold; O–H BDE lower than in 2 and 3 [11]: 5 to 6 kcal/mol; effect on peroxidase activity at higher concentration ([9]; above 100 μM): abolishes peroxidase activity; peroxidase activation at low concentration [9]: greater peroxidase activation |
| – | – | – | – | Cc1c(C)c2c(c(C)c1O)CC[C@@](C)(CCC[C@H](C)CCC[C@H](C)CCCC(C)C)O2 [α-tocopherol] | – | – | – | – | kinh [12]: 3.2e+06 M⁻¹ s⁻¹ |
